Here are results for 10 molecules from ChEMBL document CHEMBL3351484, “Positive allosteric modulators of 2-amino-3-(3-hydroxy-5-methylisoxazol-4-yl)propionic acid receptors belonging to 4-cyclopropyl-3,4-dihydro-2h-1,2,4-pyridothiadiazine dioxides and diversely chloro-substituted 4-cyclopropyl-3,4-dihydro-2H-1,2,4-benzothiadiazine 1,1-dioxides” (J Med Chem, 2014).

Activity calls are given as the source filed them. No cut-off for these calls is given here.

One may read the Kd as the equilibrium constant for the complex coming apart. A word on the EC50: it is the concentration giving half of the maximal effect. What is called Kp is the ratio of the level in a tissue or fluid to that in plasma or blood.

The species entered for data set [1] is Rattus norvegicus. The data set can be described thus: Positive allosteric modulation of AMPA receptor in rat hippocampal slice assessed as increase in AMPA-mediated presynaptic noradrenaline release. The format is tissue-based. Also noted: concentration or dose not given beside the values. Conditions: Hippocampus. The method in brief:
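Rat hippocampal slices, [3H]noradrenaline release evoked by (S)-AMPA 10 μM, modulator at 300 μM; release given as percent of (S)-AMPA alone taken as 100%.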

Data set [2] relates to Primary neuron. In words: Positive allosteric modulation of AMPA receptor in rat embryonic cortex primary neuronal culture assessed as maximal increase in AMPA-induced membrane depolarization normalized to AMPA-evoked response by microplate reader. The format is cell membranes. The method in brief: (§1)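 Primary cultures of rat embryonic cortical neurons; depolarization evoked by 300 μM AMPA read with fluorescent membrane potential dyes on an imaging plate reader. EC2× is the modulator level doubling the AMPA response (geometric mean, 95% CI).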

Data set [3] has as its system Primary neuron. The data set can be described thus: Potentiation of AMPA receptor in rat embryonic cortex primary neuronal culture assessed as concentration required to 2-fold increase in AMPA-induced membrane depolarization by microplate reader. Type of data set: cell membranes. The method in brief: as §1
The target of a further data set is Glutamate receptor 2 (Homo sapiens, UniProt P42262). The data set can be described thus: Binding affinity to GluA2-LBD-L483Y-N754S complex (unknown origin) by isothermal titration calorimetry. Put shortly: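 Direct ITC titration at 25 °C. 20 × 2 μL injections at 3 min, the first 0.4 μL. First point discarded and dilution heat subtracted before a single-site fit. Mean of three titrations.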
Background: In ITC the heat of successive injections is recorded.

The nature of data set [4]: Positive allosteric modulation of AMPA receptor in rat embryonic cortex primary neuronal culture assessed as increase in AMPA-induced membrane depolarization by microplate reader. Conditions: primary neuron. Type of data set: cell membranes. The method in brief: as §1
A short description of data set [5]: Drug uptake in mouse plasma at 3 mg/kg, po qd after 20 mins by LC-MS/MS analysis. Type of data set: ADME, organism-based. Also noted: dose 3 mg/kg, route oral. Put shortly:
(§2)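 NMRI mice dosed orally, killed by decapitation 20 min later; brain and blood rapidly removed and frozen, compound quantified by LC−MS/MS. Brain in ng/g, plasma in ng/mL; n = 3.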

The subject of data set [6] is Hippocampus. The data set can be described thus: Potentiation of high-frequency stimulation-induced synaptic response in Wistar rat hippocampal dentate gyrus assessed as excitatory postsynaptic field potential at 10 mg/kg, ip after 3 hrs. On the set-up: dose 10 mg/kg. Type of data set: functional, organism-based. Put shortly: (§3)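 Anesthetized Wistar rats dosed ip; perforant-path stimulation with dentate gyrus responses. 1 h after dosing, LTP induced by tetanic high-frequency stimulation and responses followed 3 h; eight responses averaged (every 2 min), normalized to 60 min baseline. n = 8 per group; Dunnett test after two-way ANOVA versus vehicle.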

For a further data set, the system named is Mus musculus. In words: Increase in object recognition task in CD1 mouse at 1 mg/kg, po after 24 hrs. Type of data set: functional, organism-based. Also noted: dose 1 mg/kg. The method in brief:
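Three-session test (habituation, familiarization, recognition) given at 24 h intervals in CD1 mice, compound given orally 1 h before each session. Durations of exploring new versus familiar objects recorded; mean + SEM, paired Student's t test versus familiar object.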

Data set [7] concerns Hippocampus. In words: Potentiation of tetanus-induced synaptic response in Wistar rat hippocampal dentate gyrus at 3 mg/kg, ip measured first 18 mins. Also noted: dose 3 mg/kg. The format is functional, organism-based. The method in brief:
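Anesthetized Wistar rats, dosed ip at 3 or 10 mg/kg, n = 8 per group. Dentate gyrus responses evoked by perforant-path stimulation every 2 min, averaged over eight stimulations and normalized to the 60 min baseline. High-frequency tetanus given 1 h after dosing, with recording for 3 h. Potentiation duration judged per group against the 6 min pre-tetanus period.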

Data set [8] in a line: Ratio of drug level in mouse brain to plasma at 3 mg/kg, po qd after 20 mins by LC-MS/MS analysis. The format is ADME, organism-based. On the set-up: dose 3 mg/kg, route oral. Put shortly:
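Oral dosing in NMRI mice, 20 min before decapitation; brain and plasma levels measured by LC−MS/MS (n = 3), ratio taken as [brain]/[plasma] in mL/g.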

The species named for data set [9] is Rattus norvegicus. The data set can be described thus: Positive allosteric modulation of AMPA receptor in rat hippocampal slice assessed as area of AMPA-mediated […] postsynaptic field potential in CA1 area at 3 uM. Type of data set: tissue-based. Conditions: Hippocampus. The method in brief: (§4)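 Rat hippocampal slices perfused with medium containing 1.2 mM Mg2+; field EPSPs recorded in CA1 after electrical stimulation of Schaffer collaterals. Area, amplitude and half-width normalized to the 10 min baseline as 100%, reported as percent increase, mean ± SEM (n = 3–4).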

Data set [10] in a line: Drug uptake in mouse brain at 3 mg/kg, po qd after 20 mins by LC-MS/MS analysis. The format is ADME, organism-based. On the set-up: dose 3 mg/kg, route oral. Conditions: read-out: Drug uptake. The method in brief: as §2
The species entered for data set [11] is Rattus norvegicus. The data set can be described thus: Positive allosteric modulation of AMPA receptor in rat hippocampal slice assessed as area of AMPA-mediated […] postsynaptic field potential in CA1 area at 10 uM. Type of data set: tissue-based. Conditions: Hippocampus. The method in brief: as §4
The species named for data set [12] is Rattus norvegicus. In words: Positive allosteric modulation of AMPA receptor in rat hippocampal slice assessed as amplitude of AMPA-mediated […] postsynaptic field potential in CA1 area at 10 uM. Conditions: Hippocampus. Type of data set: tissue-based. The method in brief:
as §4

The subject of data set [13] is Hippocampus. The data set can be described thus: Potentiation of high-frequency stimulation-induced synaptic response in Wistar rat hippocampal dentate gyrus assessed as increase in long-term potentiation at 10 mg/kg, ip after 1 hr. On the set-up: dose 10 mg/kg. Type of data set: functional, organism-based. The method in brief: as §3
For data set [14], the species on record is Rattus norvegicus. The data set can be described thus: Positive allosteric modulation of AMPA receptor in rat hippocampal slice assessed as amplitude of AMPA-mediated […] postsynaptic field potential in CA1 area at 3 uM. Type of data set: tissue-based. Conditions: Hippocampus. Put shortly:
as §4

Data set [15] concerns Hippocampus. In words: Potentiation of tetanus-induced synaptic response in Wistar rat hippocampal dentate gyrus at 3 mg/kg, ip measured during 42 mins. On the set-up: dose 3 mg/kg. The format is functional, organism-based.
For data set [16], the species on record is Rattus norvegicus. In words: Positive allosteric modulation of AMPA receptor in rat hippocampal slice assessed as half-width of AMPA-mediated […] postsynaptic field potential in CA1 area at 3 uM. Conditions: Hippocampus. The format is tissue-based. Put shortly:
as §4

For data set [17], the system named is Hippocampus. In words: Potentiation of high-frequency stimulation-induced synaptic response in Wistar rat hippocampal dentate gyrus assessed as excitatory postsynaptic field potential at 3 mg/kg, ip after 3 hrs. Type of data set: functional, organism-based. On the set-up: dose 3 mg/kg. Put shortly:
as §3

The species named for data set [18] is Rattus norvegicus. In words: Positive allosteric modulation of AMPA receptor in rat hippocampal slice assessed as half-width of AMPA-mediated […] postsynaptic field potential in CA1 area at 10 uM. The format is tissue-based. Conditions: Hippocampus. Put shortly: as §4

Sequence of Glutamate receptor 2 (P42262 whole entry, the tested form may be a part): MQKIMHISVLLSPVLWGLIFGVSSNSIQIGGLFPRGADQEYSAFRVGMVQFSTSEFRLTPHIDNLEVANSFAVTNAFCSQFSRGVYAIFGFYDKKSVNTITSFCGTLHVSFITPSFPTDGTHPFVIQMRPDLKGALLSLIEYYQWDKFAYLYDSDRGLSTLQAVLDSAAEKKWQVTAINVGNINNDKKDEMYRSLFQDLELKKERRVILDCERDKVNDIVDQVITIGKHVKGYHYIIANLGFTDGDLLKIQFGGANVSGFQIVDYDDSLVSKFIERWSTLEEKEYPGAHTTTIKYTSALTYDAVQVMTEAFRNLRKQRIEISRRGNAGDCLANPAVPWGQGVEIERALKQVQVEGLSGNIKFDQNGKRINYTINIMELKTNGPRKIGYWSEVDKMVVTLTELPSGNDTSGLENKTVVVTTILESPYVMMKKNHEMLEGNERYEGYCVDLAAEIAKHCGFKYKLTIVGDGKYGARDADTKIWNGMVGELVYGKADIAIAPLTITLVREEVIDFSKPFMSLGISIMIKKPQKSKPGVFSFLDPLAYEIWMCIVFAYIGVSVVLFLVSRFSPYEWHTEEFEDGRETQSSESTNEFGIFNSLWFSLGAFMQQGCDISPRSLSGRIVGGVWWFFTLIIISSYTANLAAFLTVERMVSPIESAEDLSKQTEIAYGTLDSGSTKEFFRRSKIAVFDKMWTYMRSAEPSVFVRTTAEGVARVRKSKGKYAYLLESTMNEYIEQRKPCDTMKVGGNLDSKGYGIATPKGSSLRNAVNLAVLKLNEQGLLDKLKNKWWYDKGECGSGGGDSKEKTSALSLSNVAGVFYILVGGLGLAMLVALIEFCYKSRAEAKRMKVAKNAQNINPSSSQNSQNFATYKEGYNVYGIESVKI

As to `O=S1(=O)NCN(C2CC2)c2ncc(Cl)cc21`, the results for the Activity in the data set listed under Rattus norvegicus [1] and in the data set on Primary neuron [3] were 276% and 2.4 µM, respectively. Moreover, the Emax with Primary neuron [2] was > 7.

Regarding `O=S1(=O)NCN(C2CC2)c2ncccc21`, the Activity in the data set listed under Rattus norvegicus [1] is 221%; in the data set with Primary neuron [3], 13.9 µM. In addition, the Emax in the data set with Primary neuron [2] was > 4.

In turn, `CCN1CNS(=O)(=O)c2cnccc21` yielded a Kd at Glutamate receptor 2 of 1200 µM.

For `O=S1(=O)NCN(C2CC2)c2cccnc21`, the Activity amounted to 323% in the data set listed under Rattus norvegicus [1] and 0.35 µM in the data set on Primary neuron [3]. Besides, the EC50 in [4] turned out to be 1.5 µM. In addition, in the data set on Primary neuron [2], the Emax amounted to 10.

In the case of `O=S1(=O)NCN(C2CC2)c2c(Cl)cccc21`, the figures for the Activity in the data set filed under Rattus norvegicus [1] and in the data set on Primary neuron [3] were 196% and 27.1 µM, respectively. In the data set with Primary neuron [2], the Emax was > 3.

As to `O=S1(=O)NCN(C2CC2)c2ccncc21`, the Activity in the data set filed under Rattus norvegicus [1] amounted to 330%; in the data set with Primary neuron [3] it was 4.4 µM. In addition, the Emax with Primary neuron [2] is > 11.

For the molecule `O=S1(=O)NCN(C2CC2)c2ccc(Cl)cc21`, the concentration at 20 min in data set [5] amounted to 64.7 ng/mL; in data set [10] it was 72.7 ng/g. Further, the outcome in the data set with Hippocampus [6], with Mus musculus, in the data set with Hippocampus [7], in the data set with Hippocampus [13], with Hippocampus [15] and with Hippocampus [17] was Active. Also, the Activity was 411% in the data set filed under Rattus norvegicus [1]; 10% in the data set listed under Rattus norvegicus [9]; 145% in the data set filed under Rattus norvegicus [11]; 58% in the data set filed under Rattus norvegicus [12]; 0.68 µM with Primary neuron [3]; 5.3% in the data set listed under Rattus norvegicus [14]. The Activity in the data set listed under Rattus norvegicus [16] is 9%; in the data set listed under Rattus norvegicus [18], 113%. Also, the 50% effective concentration (EC50) in [4] turned out to be 2.9 µM. In data set [8], the concentration ratio (Kp) at 20 min came out at 1.12. Moreover, in the data set with Primary neuron [2], the Emax is 11.

With `O=S1(=O)NCN(C2CC2)c2cc(Cl)ccc21`, the Activity was 327% in the data set listed under Rattus norvegicus [1] and 5.2 µM in the data set with Primary neuron [3]. The Emax in the data set on Primary neuron [2] was > 5.

Consider `O=S1(=O)NCN(C2CC2)c2ccc(F)cc21`, for which the concentration giving a half-maximal response (EC50) in [4] worked out at 0.9 µM. At Glutamate receptor 2, this molecule registered a Kd of 0.35 µM. Also, in the data set on Primary neuron [2], the Emax came out at 15. In addition, in the data set on Primary neuron [3], the Activity was 0.27 µM.

On to `O=S1(=O)NCN(C2CC2)c2cccc(Cl)c21`, for which the Activity in the data set listed under Rattus norvegicus [1] is 352%; with Primary neuron [3] it was 2 µM. In addition, the Emax with Primary neuron [2] is > 9.
